Test results: ChEMBL document CHEMBL3526062, “Role of human UDP-glucuronosyltransferases in the biotransformation of the triazoloacridinone and imidazoacridinone antitumor agents C-1305 and C-1311: highly selective substrates for UGT1A10” (Drug Metab Dispos, 2012)

Legend:
Liver microsome = experiment: Drug metabolism in human liver microsomes assessed as metabolite formation treated with C-1305 for 60 mins by ESI-MS/UV-vis spectroscopy in presence of 3 mM UDP-GlcUA; assay type: ADME; details: 1 h
Procedure, shortened: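 Recombinant human UGT1A1 or UGT1A9 (5 μg protein), or single-donor human liver or intestinal microsomes (20 μg), incubated in Tris-HCl pH 7.4 with 5 mM MgCl2, 5 mM saccharolactone, 2% DMSO and 100 or 200 μM substrate. Started with UDP-GlcUA, 60 min at 37°C, in triplicate. Product identified by HPLC with positive-ion ESI-MS and UV/Vis spectra, and confirmed by β-glucuronidase hydrolysis.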

[1] = Drug metabolism in human intestinal microsomes assessed as metabolite formation treated with C-1311 for 60 mins by ESI-MS/UV-vis spectroscopy in presence of 3 mM UDP-GlcUA; assay type: ADME, Intestine, Microsome; details: 1 h
Procedure, shortened: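 Protein (5 μg UGT1A10 or microsomal) incubated with 0.2 mM substrate and 3 mM UDP-GlcUA, 60 min. HPLC on C18 at 25°C with a 15–80% methanol gradient in 0.05 M ammonium formate pH 3.4 at 1 ml/min. ESI positive-ion MS and UV/Vis spectra taken from the peaks. Glucuronide confirmed by 60 min further treatment with 1000 U E. coli β-glucuronidase.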

Drug metabolism (Liver microsome)	SMILES	Drug metabolism [1]
metabolite_detected	CN(C)CCCNc1ccc2nnn3c4ccc(O)cc4c(=O)c1c23	
	CCN(CC)CCNc1ccc2ncn3c4ccc(O)cc4c(=O)c1c23 [C-1311]	metabolite_detected
